According to ChEMBL document CHEMBL1132971, “New azolidinediones as inhibitors of protein tyrosine phosphatase 1B with antihyperglycemic properties” (J Med Chem, 2000):
Activity calls are given as the source filed them. The rule behind the calls is not given here.

Experiments:
Mus musculus [1] = assay: Evaluated in vivo for their ability to decrease plasma glucose levels in diabetic C57BL/KsJ db/db mouse at a dose 50 mg/kg/day, *p indicates <0.05; assay type: functional
Method in brief: (§1)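 Diabetic db/db or ob/ob mice dosed orally once daily for 4 days. Plasma glucose and insulin reported as percent change from a vehicle-treated group. 4-6 mice per group. Significance set at p < 0.05 or p < 0.01 versus vehicle; NS means generally less than -15% change.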

[2] = target: T1, Tyrosine-protein phosphatase non-receptor type 1 (Mus musculus) (UniProt P35821); assay: In vivo ability to decrease plasma glucose levels in diabetic C57BL/KsJ ob/ob mouse at a dose 100 mg/kg/day; assay type: functional, organism-based; method in brief: as §1
T1 sequence (whole entry): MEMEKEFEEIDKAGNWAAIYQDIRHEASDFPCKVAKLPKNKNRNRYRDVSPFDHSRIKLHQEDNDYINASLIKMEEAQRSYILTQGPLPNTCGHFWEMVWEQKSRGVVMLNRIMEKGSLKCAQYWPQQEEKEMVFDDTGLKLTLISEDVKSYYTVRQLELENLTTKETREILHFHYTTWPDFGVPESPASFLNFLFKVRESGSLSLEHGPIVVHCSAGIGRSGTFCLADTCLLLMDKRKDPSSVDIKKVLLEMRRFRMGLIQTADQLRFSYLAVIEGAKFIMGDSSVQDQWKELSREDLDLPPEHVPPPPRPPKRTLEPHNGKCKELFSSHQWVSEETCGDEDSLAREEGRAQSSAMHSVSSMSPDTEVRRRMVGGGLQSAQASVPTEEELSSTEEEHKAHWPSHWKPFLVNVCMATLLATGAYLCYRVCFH

[3] = target: T1, Tyrosine-protein phosphatase non-receptor type 1 (Mus musculus); assay: Ability to decrease plasma insulin levels in mouse at a dose 100 mg/kg/day; assay type: functional, organism-based; method in brief: as §1
[4] = target: T2, Tyrosine-protein phosphatase non-receptor type 1 (Rattus norvegicus, UniProt P20417); assay: Inhibition of PTPase activity using recombinant r-PTP1B and IR-triphosphopeptide as substrate; ND is no data.
T2 sequence (P20417 whole entry): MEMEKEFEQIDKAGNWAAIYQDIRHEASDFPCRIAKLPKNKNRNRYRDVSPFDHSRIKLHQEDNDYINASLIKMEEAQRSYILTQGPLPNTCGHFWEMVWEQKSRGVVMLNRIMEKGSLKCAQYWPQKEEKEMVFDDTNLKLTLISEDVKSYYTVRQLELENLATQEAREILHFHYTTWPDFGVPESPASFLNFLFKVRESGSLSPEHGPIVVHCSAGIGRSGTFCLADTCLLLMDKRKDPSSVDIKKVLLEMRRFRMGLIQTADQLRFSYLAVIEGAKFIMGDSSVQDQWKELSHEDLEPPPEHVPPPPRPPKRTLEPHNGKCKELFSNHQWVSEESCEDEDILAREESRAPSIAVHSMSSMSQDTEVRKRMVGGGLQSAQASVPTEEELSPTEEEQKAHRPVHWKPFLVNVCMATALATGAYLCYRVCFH
Method in brief: (§2)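 Rat recombinant PTP1B in 33 mM TRIS-HCl, 2 mM EDTA, 50 mM β-mercaptoethanol, pH 7.4 (about 1000-2000 nmol/min/mg). Preincubated 10 min at 37 °C with or without compound in HEPES buffer pH 7.4. Released phosphate read by malachite green-ammonium molybdate at 650 nm against a phosphate standard. Quadruplicates. IC50 by four-parameter logistic fit.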

[5] = target: T3, Tyrosine-protein phosphatase non-receptor type 1 (Rattus norvegicus) (UniProt P20417); assay: Inhibition of PTPase (PTP1B) activity in rat hepatic membrane at 50 uM concentration, using pNPP as the substrate; assay type: cell membranes; conditions: Liver
T3 sequence (whole entry): T2 sequence (P20417 whole entry)
Method in brief: (§3)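 Liver membranes from male Sprague-Dawley rats (100-150 g), about 30 µg protein per well. Preincubated 10 min at 37 °C with compound in 1.25% DMSO in 50 mM HEPES pH 7.4. Then 6.33 mM pNPP for 30 min at 37 °C, stopped with NaOH. p-Nitrophenol read at 410 nm. Run in triplicate. Reported as percent of untreated control.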

[6] = target: T2, Tyrosine-protein phosphatase non-receptor type 1; assay: Inhibition of PTPase activity in rat hepatic membrane at a concentration of 50 uM using pNPP as the substrate; assay type: cell membranes, Liver; method in brief: as §3
Mus musculus [7] = assay: Evaluated in vivo for their ability to decrease plasma glucose levels in diabetic C57BL/KsJ ob/ob mouse at a dose 100 mg/kg/day; NS is non significant; assay type: functional, organism-based; method in brief: as §1
[8] = target: T3, Tyrosine-protein phosphatase non-receptor type 1 (Rattus norvegicus); assay: Inhibition of PTPase activity using recombinant r-PTP1B as the enzyme and IR-triphosphopeptide as substrate at 50 uM; method in brief: as §2
Mus musculus [9] = assay: Evaluated for their ability to decrease plasma insulin levels in mouse at a dose 100 mg/kg/day.; NS is non significant; assay type: functional, organism-based; method in brief: as §1
Mus musculus [10] = assay: (§4) Evaluated in vivo for their ability to decrease plasma glucose levels in diabetic C57BL/KsJ db/db mouse at a dose 100 mg/kg/day, *p indicates <0.05; assay type: functional; method in brief: as §1
Mus musculus [11] = assay: as §4; assay type: functional; remark: listed apart in the source
Method in brief: (§5)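 Mice dosed orally once daily for 4 days; plasma glucose and insulin measured and expressed as percent change versus a vehicle-treated group (mean ± SE, 4-6 mice/group). NS is generally less than -15% change. Significance is versus vehicle-treated mice.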

Mus musculus [12] = assay: Evaluated in vivo for their ability to decrease plasma glucose levels in diabetic C57BL/KsJ ob/ob mouse at a dose 100 mg/kg/day, **p indicates <0.01; assay type: functional; method in brief: as §1
Mus musculus [13] = assay: Evaluated for their ability to decrease plasma insulin levels in mouse at a dose 100 mg/kg/day, **p indicates <0.01; assay type: functional; method in brief: as §1
[14] = target: T4, Tyrosine-protein phosphatase non-receptor type 1 (Homo sapiens, UniProt P18031); assay: Concentration required to inhibit PTPase activity, recombinant Protein Tyrosine Phosphatase 1b as the enzyme at a concentration 2.5 uM.; method in brief: as §2
T4 sequence (P18031 whole entry): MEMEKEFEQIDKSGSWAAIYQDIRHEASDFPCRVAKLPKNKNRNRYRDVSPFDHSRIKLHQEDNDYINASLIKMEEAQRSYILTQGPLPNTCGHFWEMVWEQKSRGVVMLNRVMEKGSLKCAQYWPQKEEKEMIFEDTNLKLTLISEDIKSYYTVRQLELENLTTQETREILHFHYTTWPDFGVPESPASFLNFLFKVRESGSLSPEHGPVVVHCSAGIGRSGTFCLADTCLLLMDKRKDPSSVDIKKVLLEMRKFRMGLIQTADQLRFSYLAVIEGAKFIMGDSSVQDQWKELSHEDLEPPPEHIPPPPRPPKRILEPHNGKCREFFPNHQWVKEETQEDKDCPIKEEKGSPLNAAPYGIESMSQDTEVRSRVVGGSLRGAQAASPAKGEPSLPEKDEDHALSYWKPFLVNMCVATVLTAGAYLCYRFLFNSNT

Mus musculus [15] = assay: Evaluated for their ability to decrease plasma insulin levels in mouse at a dose 100 mg/kg/day; **p indicates <0.01; assay type: functional; method in brief: as §5
Mus musculus [16] = assay: Evaluated in vivo for their ability to decrease plasma glucose levels in diabetic C57BL/KsJ db/db mouse at a dose 100 mg/kg/day; *p indicates <0.05; assay type: functional; method in brief: as §5
Mus musculus [17] = assay: Evaluated in vivo for their ability to decrease plasma glucose levels in diabetic C57BL/KsJ ob/ob mouse at a dose 100 mg/kg/day; **p indicates <0.01; assay type: functional; method in brief: as §1
Mus musculus [18] = assay: Evaluated in vivo for their ability to decrease plasma glucose levels in diabetic C57BL/KsJ db/db mouse at a dose 100 mg/kg/day; NS is non significant, generally less than - 15% change; assay type: functional, organism-based; method in brief: as §1

| Structure (SMILES) | Decrease [2] | Decrease [3] | IC50 [4] | inhibition [5] [%] | also measured |
| --- | --- | --- | --- | --- | --- |
| C/C(=C/C=C/Cn1oc(=O)[nH]c1=O)c1cccc(OCc2nc(-c3ccccc3)oc2C)c1 | Not significant | Not significant | Not significant | 55 | Decrease (Mus musculus [1]): 19% |
| Cc1oc(-c2ccc(C(F)(F)F)cc2)nc1COc1cccc(/C(=C/Cn2oc(=O)[nH]c2=O)C(C)(C)C)c1 |  |  |  |  | Inhibition % [6]: 24%; Decrease (Mus musculus [7]): inactive; inhibition [8]: 0.6%; Decrease (Mus musculus [9]): inactive |
| C/C(=C\Cn1oc(=O)[nH]c1=O)c1ccc(OCc2nc(-c3ccc(C(F)(F)F)cc3)oc2C)cc1 | Not significant | Not significant |  | 4.3 | Decrease (Mus musculus [10]): 16% |
| C/C(=C\Cn1oc(=O)[nH]c1=O)c1cccc(OCc2nc(-c3ccc(OC(F)(F)F)cc3)oc2C)c1 |  |  | Not significant | 57 | Decrease (Mus musculus [11]): 41%; Decrease (Mus musculus [12]): 39%; Decrease (Mus musculus [13]): 82% |
| C/C(=C\Cn1oc(=O)[nH]c1=O)c1cccc(OCc2ccccn2)c1 |  |  |  | 5 | IC50 [14]: 9 µM |
| C/C(=C\Cn1oc(=O)[nH]c1=O)c1cccc(OCc2nc(-c3ccccc3)oc2C)c1 (stereo in doubt; 49) |  |  |  |  | Decrease (Mus musculus [15]): 76%; Decrease (Mus musculus [16]): 28%; Decrease (Mus musculus [17]): 39% |
| C/C(=C\CC1OC(=O)NC1=O)c1cccc(OCCc2nc(-c3ccccc3)oc2C)c1 (stereo not drawn) | Not significant | Not significant | Not significant | 36 | Decrease (Mus musculus [18]): inactive |
